Measurements gathered from unrelated publications.
Compare with care: the assays were run in different laboratories.
Target: Tyrosine-protein kinase TXK (TXK, Homo sapiens, UniProt P42681)
One construct used (P42681 1-527): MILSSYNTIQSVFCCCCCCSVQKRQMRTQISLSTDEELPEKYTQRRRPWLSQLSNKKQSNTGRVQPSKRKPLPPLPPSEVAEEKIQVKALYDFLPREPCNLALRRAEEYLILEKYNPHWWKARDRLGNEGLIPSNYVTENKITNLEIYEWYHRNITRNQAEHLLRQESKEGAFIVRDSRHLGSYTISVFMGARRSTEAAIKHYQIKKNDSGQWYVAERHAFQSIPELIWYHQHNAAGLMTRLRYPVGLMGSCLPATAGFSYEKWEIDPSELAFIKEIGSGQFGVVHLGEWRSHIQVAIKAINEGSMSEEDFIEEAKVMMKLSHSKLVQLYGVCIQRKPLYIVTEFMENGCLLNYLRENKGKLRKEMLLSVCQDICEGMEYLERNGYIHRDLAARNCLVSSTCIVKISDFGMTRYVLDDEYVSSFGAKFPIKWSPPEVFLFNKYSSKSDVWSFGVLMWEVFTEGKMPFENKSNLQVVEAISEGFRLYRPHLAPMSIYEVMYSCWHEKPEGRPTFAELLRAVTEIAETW

| SMILES | assay | setting | quantity | value |
| --- | --- | --- | --- | --- |
| COc1ncccc1-c1cnn2ccc(N3CCN(C(=O)OC(C)C)CC3)nc12 | binding, competition with immobilised ligand | 1 µM | remaining binding | 74% |
| O=c1[nH]c2ccccc2n1C1CCN(Cc2ccc(-c3[nH]c4cc5ncnc5cc4nc3-c3ccccc3)cc2)CC1 | enzyme activity | 0.5 µM | remaining activity | 104% |
| N#CC1(c2ccccn2)CCN(Cc2cc(C(=O)O)c(=O)n3ccccc23)CC1 | binding, competition with immobilised ligand | 1 µM | remaining binding | 100% |
| CC(C)(C)c1cc(C=C(C#N)C#N)cc(Br)c1O | enzyme activity, inhibitor | 0.5 µM | remaining activity | 108% |
| Cc1nn(C)cc1-c1nc2c(N3CCN(Cc4ccc(Cl)cc4)CC3)c(Cl)cnc2[nH]1 | binding, competition with immobilised ligand | 1 µM | remaining binding | 100% |
| Cn1cncc1[C@](O)(COc1ccc(C#N)cc1-c1ccc(OC(F)(F)F)cc1)c1ccc(C#N)cc1 | binding, competition with immobilised ligand | 1 µM | remaining binding | 87% |
| COc1cc(Nc2ncc(F)c(Nc3ccc4c(n3)NC(=O)C(C)(C)O4)n2)cc(OC)c1OC | binding | 10 µM | inhibition | 90% |
| Nc1ncc(-c2nc(N3CCOCC3)nc(N3CCOCC3)n2)c(C(F)F)n1 | binding, competition with immobilised ligand | 10 µM | remaining binding | 56% |
